BAP1 block – human BAP1 deubiquitinase inhibition; Q92560; recombinant BAP1, Ub-AMC hydrolysis fluorescence kinetic; active compounds read low; calls only at 20 µM; actives 0.48% (n = 72,000); AID 436;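 active = activity remaining at or below 50% of control, provided the compound also passes the data quality filters; inactive = the rest, including low values that fail the filters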
Target sequence (Q92560 whole entry, looked up): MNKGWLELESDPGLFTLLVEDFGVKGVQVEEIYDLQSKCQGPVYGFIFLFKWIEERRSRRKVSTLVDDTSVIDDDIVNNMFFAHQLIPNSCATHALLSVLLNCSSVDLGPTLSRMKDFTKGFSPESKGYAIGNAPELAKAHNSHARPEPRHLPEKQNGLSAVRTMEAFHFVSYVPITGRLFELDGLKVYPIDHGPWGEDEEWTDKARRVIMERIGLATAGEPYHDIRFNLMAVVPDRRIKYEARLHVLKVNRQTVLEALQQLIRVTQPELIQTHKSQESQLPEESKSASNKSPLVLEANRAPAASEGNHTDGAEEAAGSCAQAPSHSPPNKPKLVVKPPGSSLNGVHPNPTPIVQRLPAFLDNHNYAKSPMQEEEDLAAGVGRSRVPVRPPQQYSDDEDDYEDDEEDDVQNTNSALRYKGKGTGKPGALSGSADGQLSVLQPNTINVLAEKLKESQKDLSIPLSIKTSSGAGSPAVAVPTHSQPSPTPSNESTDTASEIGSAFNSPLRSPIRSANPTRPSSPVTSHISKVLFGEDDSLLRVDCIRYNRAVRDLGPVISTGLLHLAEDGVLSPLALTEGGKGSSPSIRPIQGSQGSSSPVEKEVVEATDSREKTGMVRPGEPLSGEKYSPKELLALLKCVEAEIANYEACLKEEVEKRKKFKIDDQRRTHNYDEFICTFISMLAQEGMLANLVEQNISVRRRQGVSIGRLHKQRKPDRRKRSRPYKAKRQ
JNK3 blocker – blocks human JNK3 kinase activity | purified JNK3 kinase activity, HTS | inhibition, % at 8 µM | actives 0.61% (n = 60,000) | AID 746; in the data active = inhibition above about 17%
M1 ag – activates the M1 muscarinic receptor | CHO-M1 cells, Fluo-4 calcium fluorescence, agonist mode; active compounds read high | B-score at 10 µM | actives 3% (n = 64,000) | AID 626;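 active = fluorescence rise, raw or as B-score row- and column-corrected plate score, outside the 99.7% band of its plate's samples, either direction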
HEK293 NFkB inh – lowers PMA/ionomycin-induced NF-kB signal in HEK293 cells; actives 0.21% (n = 62,000); HEK-293 NF-kB luciferase reporter, luminescence; inhibition, % at 3 µM; AID 465;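 active = inhibition above the mean of all tested compounds plus 3 SD, cut at about 40% in these data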
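System: NF-kB luciferase reporter HEK-293 cells | Replication: Single test | Control set: DMSO vs reference inhibitor | Evaluation: % inhibition | Schedule: 1 h pretreatment, 16 h stimulation, 37 °C | Probe or stimulus: PMA with ionomycin | Compound dosing: One dose, 3 µM | Detection: Luciferase luminescence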
M1 antagonist – antagonists of rat M1 muscarinic receptor; AID 628; B-score at 10 µM; P08482; actives 3.4% (n = 64,000); CHO-M1 cells, Fluo-4 calcium, ACh EC80 antagonist mode; active compounds read low;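 active = calcium fluorescence response, raw or row-and-column corrected B-score, differing from the plate sample mean either way at a set confidence level, mostly lower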
HER2 expr 66K – lowers expression of human Her2 kinase; P04626; SKBR-3 HER2 protein level, AlphaScreen, 18-24 h; active compounds read low; HER2 level % of control, % at 10 µM; actives 0.69% (n = 65,000); AID 645;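 active = HER2 level under 5% of the carrier-only control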;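 also: lower value means stronger loss of Her2 protein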
Each line names hits and unclear results; the compound was inactive in the other large screens. Hits are enriched below; roughly 6.6% of the tested compounds scored in any of these assays.

CCOC(=O)c1c(C)[nH]sc1=S	JNK3 blocker 19 (no result: HEK293 NFkB inh)
c1ccc(Sc2nc(N3CCCCC3)nc(N3CCCCC3)n2)nc1	M1 antagonist 2.1 (no result: BAP1 block, JNK3 blocker, HEK293 NFkB inh, HER2 expr 66K)
COc1cccc(-c2nnc3n2N=C(C(C)(C)C)CS3)c1	HEK293 NFkB inh 50 (no result: BAP1 block, JNK3 blocker, HER2 expr 66K)
CCCCOc1ccc(-c2nnn(CC(=O)Nc3ncc(CC(=O)OCC)s3)n2)cc1	M1 antagonist 2.54
CCOC(=O)CNC(=O)CSc1ncnc2c1cnn2-c1ccc(Cl)cc1	none
O=C(CCn1cnc2ccccc2c1=O)Nc1ccc(S(=O)(=O)N2CCCCC2)cc1	JNK3 blocker 20
Cc1nc(NC2=NCN(Cc3cccnc3)CN2)nc2ccccc12	M1 antagonist -11
O=C(O)CCn1c(=O)[nH]c2ccccc2c1=O	none
Cc1cc(NC(=O)CNC(=O)C2CCCCC2)no1	HER2 expr 66K -20.3
COc1ccccc1N1CCN(C(c2cc3cc(C)ccc3[nH]c2=O)c2nnnn2C2CCCC2)CC1 (configuration not stated)	none (not shown: BAP1 block)
COc1ccc(C(=O)NCc2nc3ccccc3[nH]2)cc1OC	JNK3 blocker 31.4
O=C(NCc1cccs1)c1nc2c(nnn2Cc2ccccc2Cl)c(=O)[nH]1	HEK293 NFkB inh 53.1, HER2 expr 66K 0.0 (no result: M1 ag, M1 antagonist)
CCOC(=O)CN1C(=O)NC(C)(c2ccc(OC(F)F)cc2)C1=O (configuration not stated)	none
CC1=C(C(=O)OC2CCCCCCC2)C(c2ccc(O)cc2)NC(=O)N1 (configuration not stated)	JNK3 blocker 21.6
COC(=O)COc1ccc(S(=O)(=O)Nc2ccc3c(c2)OCO3)cc1	HER2 expr 66K -11
COc1cccc(C(=O)Oc2cccc(OC(=O)c3cccc(OC)c3)c2)c1	none (no result: JNK3 blocker, M1 ag, HEK293 NFkB inh, M1 antagonist, HER2 expr 66K)
O=C(CN1C(=O)c2ccc([N+](=O)[O-])cc2C1=O)Nc1ccc(O)cc1C(=O)O	none (no result: JNK3 blocker, M1 ag, HEK293 NFkB inh, M1 antagonist, HER2 expr 66K)
CCn1c(SCC(=O)c2cc(OC)ccc2OC)nc2c1c(=O)n(C)c(=O)n2C	none
COCCN1CN=C(Nc2nc(C)c3ccc(C)cc3n2)NC1	M1 antagonist -7.3
CC(C)Cc1nc2oc3c(N4CCN(CCO)CC4)ncnc3c2c2c1CCCC2	HER2 expr 66K -3.6
Cc1cccc(N2CCN(c3nc4ccccc4n4cnnc34)CC2)c1C	M1 antagonist 0.36
O=C(Oc1ccccc1C(=S)N1CCOCC1)c1ccc(Br)cc1	none (no result: JNK3 blocker, M1 ag, HEK293 NFkB inh, M1 antagonist, HER2 expr 66K)
Cc1ccc2c(C)nc(NC3=NCN(CCc4ccccc4)CN3)nc2c1	M1 antagonist -13
COc1ccc(C(=O)NCc2cn3c(C)csc3n2)cc1OC	JNK3 blocker 17.1
COc1ccc2cc(C(=O)Nc3ccccc3)c(=Nc3ccc(F)cc3)oc2c1	none (no result: JNK3 blocker, M1 ag, HEK293 NFkB inh, M1 antagonist, HER2 expr 66K)
Cc1ccc(NC(=O)CCn2cnc3ccccc3c2=O)cc1Cl	none
O=C(CCn1cnc2ccccc2c1=O)Nc1ccc(S(=O)(=O)N2CCCC2)cc1	JNK3 blocker 27
CCOC(=O)CCC(=O)N1CCNC(=O)C1	M1 antagonist 2.2 (no result: BAP1 block, JNK3 blocker, HEK293 NFkB inh, HER2 expr 66K)
Cc1nc([N+](=O)[O-])cn1Cc1cccc(C(F)(F)F)c1	none (no result: JNK3 blocker, M1 ag, HEK293 NFkB inh, M1 antagonist, HER2 expr 66K)
CCOc1ccc(-n2cc(C(=O)Nc3cccc(C)n3)c3cc(OC)c(OC)cc3c2=O)cc1	M1 ag 7.6
Cc1sccc1C1C(C#N)=C(N)SC(N)=C1C#N	M1 ag 130 (no result: HEK293 NFkB inh)
CCOc1ccc2oc(-c3ccccc3)c(C(=O)N3CCCCC3)c2c1	none (no result: JNK3 blocker, M1 ag, HEK293 NFkB inh, M1 antagonist, HER2 expr 66K)
COc1ccc(C(CC(=O)O)NC(=O)C2CCCCC2)cc1C (configuration not stated)	none (no result: JNK3 blocker, M1 ag, HEK293 NFkB inh, M1 antagonist, HER2 expr 66K)
O=C(Nc1ccncc1)C1CCCN(S(=O)(=O)c2cccc3cccnc23)C1 (configuration not stated)	none
COc1ccc(N=C(C)N)cc1	none (no result: JNK3 blocker, M1 ag, HEK293 NFkB inh, M1 antagonist, HER2 expr 66K)
Cc1ccccc1NC(=O)NCCCN1CCN(C2CCCCC2)CC1	none
Cc1ccc2c(C)nc(NC3=NCN(Cc4ccccc4)CN3)nc2c1	JNK3 blocker 40
CN(C)C(=O)CN(c1ccc(F)c(Cl)c1)S(C)(=O)=O	none
CCCCNC(=O)OCCNC(=O)NC	HER2 expr 66K -55.0
O=C1OCCC1Sc1nnc(-c2ccccc2)o1 (configuration not stated)	none (no result: M1 ag, M1 antagonist)
CCCCCN=Cc1c(C)[nH]n(-c2nc3ccccc3s2)c1=O	HER2 expr 66K -20
c1ccc(C(OCCn2cncn2)c2ccccc2)cc1	none (no result: JNK3 blocker, M1 ag, HEK293 NFkB inh, M1 antagonist, HER2 expr 66K)
COc1ccc(NC(=O)N2CCCCC2)cc1	none
FC(F)(F)c1ccc(N2CCOCC2)c(Nc2nc3ccccc3n3cnnc23)c1	HER2 expr 66K -16.3 (not shown: BAP1 block)
Cc1ccc(N2C(=O)C(N3C(=O)c4cccc([N+](=O)[O-])c4C3=O)C2c2ccc3c(c2)OCO3)cc1Cl (configuration not stated)	none (no result: JNK3 blocker, M1 ag, HEK293 NFkB inh, M1 antagonist, HER2 expr 66K)
COc1ccc2cc(C3(C)NC(=O)NC3=O)ccc2c1 (configuration not stated)	M1 antagonist 2.4
CCSc1nnc(N2C(=O)c3ccc([N+](=O)[O-])cc3C2=O)s1	none (no result: JNK3 blocker, M1 ag, HEK293 NFkB inh, M1 antagonist, HER2 expr 66K)
Cc1ccc(N=C2C(=O)Nc3ccc([N+](=O)[O-])cc32)c(C)c1	none (no result: JNK3 blocker, M1 ag, HEK293 NFkB inh, M1 antagonist, HER2 expr 66K)
CS(=O)(=O)N(Cc1ccc(C(=O)NCc2ccco2)cc1)c1ccccc1	M1 antagonist 1.9
CCn1c(C)cc(=S)c2ccccc21	HER2 expr 66K -19
CCOC(=O)N1CCN(C(=O)Cn2cc3c(n2)CCCC3)CC1	M1 ag -3.2
CCOC(=O)C(NC(C)=O)(N1CCc2ccccc2C1)C(F)(F)F (configuration not stated)	HER2 expr 66K -17.5
O=C(C1CCCN1S(=O)(=O)c1cccc2cccnc12)N1CCn2c1nc1ccccc12 (configuration not stated)	none
CCSC1=C(C#N)C(c2cccc(Br)c2)CC(=O)N1 (configuration not stated)	M1 antagonist 11
COc1ccc(C(=O)Nc2nc3ccccc3[nH]2)cc1OC	none
CCc1ccc(NC(=O)N(CCN2CCOCC2)C2CCN(C(C)=O)CC2)cc1	HER2 expr 66K -27
CCCCn1c(=NC(C)=O)c(C#N)cc2c(=O)n3cccc(C)c3nc21	M1 ag 21.2
Cc1cc(C)n(-c2ncnc3c2oc2ccccc23)n1	none
O=C(CSc1ncccn1)Nc1ccccc1	M1 antagonist 1.9
COc1ccc(C2=Nn3c(nnc3-c3ccccc3OC)SC2)cc1OC	HEK293 NFkB inh 47
CCN1CCn2c3c(c4cc(Cl)ccc42)CCCC31 (configuration not stated)	M1 antagonist 1.75
Cc1c(N=Cc2c(O)n(Cc3ccco3)c(=O)c3ccccc23)c(=O)n(-c2ccccc2)n1C	M1 antagonist -2.8
CCNc1nc(OCCNS(=O)(=O)c2cc(C)ccc2C)nc(N(C)C)n1	M1 antagonist 1.8
CCOc1ccc(C2CC(=O)NC3=C2C(=O)CCC3)cc1 (configuration not stated)	JNK3 blocker 45
CSc1nncc(-c2ccc(F)cc2)n1	M1 antagonist 2.62
CCn1cc(C(=O)N2CCCc3ccccc32)c2cc(OC)c(OC)cc2c1=O	M1 antagonist 0.882 (no result: BAP1 block, JNK3 blocker)
CCC(=O)Nc1c(C#N)c2nc3ccccc3nc2n1-c1ccccc1C	none

Assay outcomes (PubChem BioAssay)
